EC50 data for 84 molecules are collected here from ChEMBL document CHEMBL1255198, “Expanding the diversity of allosteric bcr-abl inhibitors” (J Med Chem, 2010).

Test [1] in a line: Cytotoxicity against mouse BA/F3 cells. The class given is cell-based. As to conditions: BaF3. In a few lines: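 Parental IL-3-dependent murine Ba/F3 cells grown at 37 °C, 5% CO₂ in RPMI 1640 with 10% FBS, 1% L-glutamine and 10% WEHI-conditioned medium as IL-3 source. Growth after 48 h read by CellTiter-Glo luminescence.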
A short description of test [2]: Inhibition of Bcr-Abl E255K mutant in mouse BA/F3 cells assessed as cell growth inhibition. To be noted: BaF3.

Some results are limits rather than exact numbers.

Usually EC50 stands for the concentration giving half of the maximal effect. `FC(F)(F)Oc1ccc(Nc2ccc(NCCN3CCOCC3)nn2)cc1` came in with an EC50 in test [1] of more than 10 µM.
With `FC(F)(F)Oc1ccc(Nc2cc(-c3ccncc3)ncn2)cc1`, the EC50 in test [1] is more than 10 µM.
The molecule `FC(F)(F)Oc1ccc(Nc2cc(-c3cnn(Cc4cccnc4)c3)ncn2)cc1` returned an EC50 in test [1] of more than 10 µM.
`FC(F)(F)Oc1ccc(Nc2cc(NCCCN3CCOCC3)ncn2)cc1` registered an EC50 in test [1] of more than 10 µM.
On to `FC(F)(F)Oc1ccc(Nc2cc(-c3cn[nH]c3)ncn2)cc1`, for which the values for the EC50 in test [1] and in test [2] were more than 10 µM and 0.52 µM, respectively.
In test [1], `FC(F)(F)Oc1ccc(Nc2cc(N3CCOCC3)ncn2)cc1` yielded an EC50 of more than 10 µM.
Consider `FC(F)(F)Oc1ccc(Nc2cc(NCCN3CCOCC3)ncn2)cc1`, for which, in test [1], the EC50 is more than 10 µM.
In the case of `NS(=O)(=O)c1ccc(-c2cc(Nc3ccc(OC(F)(F)F)cc3)ncn2)cc1`, the EC50 in test [1] is more than 10 µM; in test [2] it was 0.31 µM.
For the molecule `CC(C)Cn1cc(-c2cc(Nc3ccc(OC(F)(F)F)cc3)ncn2)cn1`, the EC50 in test [1] is more than 10 µM.
`FC(F)(F)Oc1ccc(Nc2ncnc3nn(Cc4cccnc4)cc23)cc1` had an EC50 in test [1] of more than 10 µM.
Take `FC(F)(F)Oc1ccc(Nc2ncnc3c2cnn3C2CCCCC2)cc1`: the response in test [1] was half-maximal at 9.3 µM (EC50).
Regarding `O=C(O)c1cc2c(Nc3ccc(OC(F)(F)F)cc3)ncnc2s1`, the 50% effective concentration (EC50) in test [1] was more than 10 µM.
`FC(F)(F)Oc1ccc(Nc2ncnc3c2cnn3Cc2ccccc2)cc1` returned a half-maximal effective concentration (EC50) in test [1] of more than 10 µM.
In test [1], `NS(=O)(=O)c1cccc(-c2cc(Nc3ccc(OC(F)(F)F)cc3)ncn2)c1` had an EC50 of more than 10 µM.
In test [1], `CCNC(=O)c1cc2c(Nc3ccc(OC(F)(F)F)cc3)ncnc2s1` gave an EC50 of more than 10 µM.
In turn, `FC(F)(F)Oc1ccc(Nc2ncnc3[nH]ncc23)cc1` gave an EC50 in test [1] of more than 10 µM.
`COc1ccc(Nc2cc(NCCN3CCOCC3)ncn2)cc1` gave an EC50 in test [1] of more than 10 µM.
For the molecule `FC(F)(F)Oc1ccc(Nc2ncnc(NCCN3CCOCC3)n2)cc1`, in test [1], the EC50 is more than 10 µM.
In turn, `Cn1cc(-c2cc(Nc3ccc(OC(F)(F)F)cc3)ncn2)cn1` gave an EC50 in test [1] of more than 10 µM.
In test [1], `NC(=O)c1ccc(Cn2ncc3c(Nc4ccc(OC(F)(F)F)cc4)ncnc32)cc1` returned an EC50 of more than 10 µM.
Turning to `CC(C)(C)n1ncc2c(Nc3ccc(OC(F)(F)F)cc3)ncnc21`, the figures for the EC50 in test [1] and in test [2] were 7.3 µM and 0.5 µM, respectively.
Taken in the same sequence, the figures for `FC(F)(F)Oc1ccc(Nc2ncnc3c2ccn3CCN2CCOCC2)cc1` were more than 10 µM and 1.22 µM.
`FC(F)(F)c1ccc(Nc2cc(-c3ccncc3)ncn2)cn1` yielded a half-maximal effective concentration (EC50) in test [1] of more than 10 µM.
In the case of `OCCn1ncc2c(Nc3ccc(OC(F)(F)F)cc3)ncnc21`, the EC50 in test [1] was more than 10 µM; in test [2] it was 1.61 µM.
As for `FC(F)(F)Oc1cccc(Nc2cc(NCCN3CCOCC3)ncn2)c1`, the EC50 in test [1] was more than 10 µM.
As for `CCn1ncc2c(Nc3ccc(OC(F)(F)F)cc3)ncnc21`, the EC50 in test [1] is more than 10 µM.
In test [1], `OCCn1cc2c(Nc3ccc(OC(F)(F)F)cc3)ncnc2n1` yielded an EC50 of more than 10 µM.
For `NC(=O)Cn1cc2c(Nc3ccc(OC(F)(F)F)cc3)ncnc2n1`, the EC50 in test [1] is more than 10 µM.
As for `NC(=O)c1cccc(Nc2cc(Nc3ccc(OC(F)(F)F)cc3)ncn2)c1`, the EC50 in test [1] was more than 10 µM.
`COc1ccc(Nc2cc(-c3ccncc3)ncn2)cc1` had an EC50 in test [1] of more than 10 µM.
In turn, `Nc1cccc(-c2cc(Nc3ccc(OC(F)(F)F)cc3)ncn2)c1` yielded an EC50 in test [1] of more than 10 µM.
Take `CNC(=O)c1cccc(-c2cc(Nc3ccc(OC(F)(F)F)cc3)ncn2)c1`: the 50% effective concentration (EC50) in test [1] was more than 10 µM.
The same measure, in the same setting: the same measure for `Cc1ccc(C(=O)Nc2cccc(C(F)(F)F)c2)cc1NC(=O)c1cc2c(Nc3ccc(OC(F)(F)F)cc3)ncnc2s1`: 8.9 µM.
The molecule `FC(F)(F)Oc1ccc(Nc2cc(-n3ccnc3)ncn2)cc1` gave an EC50 in test [1] of more than 10 µM.
For `NC(=O)c1ccccc1-c1cc(Nc2ccc(OC(F)(F)F)cc2)ncn1`, the EC50 in test [1] was more than 10 µM.
For the molecule `COc1ccc(Cn2ccc3c(Nc4ccc(OC(F)(F)F)cc4)ncnc32)cc1`, the EC50 in test [1] is more than 10 µM.
In test [1], `FC(F)(F)Oc1ccc(Nc2ncnc3c2cnn3CC2CCOC2)cc1` (stereo not drawn) came in with an EC50 of more than 10 µM.
Molecule `FC(F)(F)Oc1ccc(Nc2ncnc3nn(C4CCCCC4)cc23)cc1` returned an EC50 in test [1] of more than 10 µM.
In test [1], `O=C(c1cc2c(Nc3ccc(OC(F)(F)F)cc3)ncnc2s1)N1CCNCC1` displayed an EC50 of 4.07 µM.
The same measure, in the same setting: the same measure for `Cc1nn(C)c(C)c1-c1cc(Nc2ccc(OC(F)(F)F)cc2)ncn1`: more than 10 µM.
Turning to `FC(F)(F)Oc1ccc(Nc2cc(-c3ccc4[nH]ccc4c3)ncn2)cc1`, the EC50 in test [1] was more than 10 µM.
Still for that read-out and setting: in the case of `FC(F)(F)Oc1ccc(Nc2ccnc(NCCN3CCOCC3)n2)cc1` it was more than 10 µM; in that of `FC(F)(F)Oc1ccc(CNc2cc(NCCN3CCOCC3)ncn2)cc1`, more than 10 µM.
In turn, `Cc1nc(C)c(Cn2ncc3c(Nc4ccc(OC(F)(F)F)cc4)ncnc32)s1` showed an EC50 in test [1] of more than 10 µM.
`CCCn1ncc2c(Nc3ccc(OC(F)(F)F)cc3)ncnc21` had an EC50 in test [1] of 6.6 µM.
The molecule `FC(F)(F)c1ccc(Nc2cc(-c3ccncc3)ncn2)cc1` yielded an EC50 in test [1] of more than 10 µM.
As to `FC(F)(F)Oc1ccc(Nc2ncnc3[nH]ccc23)cc1`, the EC50 in test [1] is more than 10 µM.
Same read-out and setting: in the case of `FC(F)(F)c1ccc(Nc2cc(NCCN3CCOCC3)ncn2)cc1` it was more than 10 µM; in that of `NC(=O)c1cccc(Oc2cc(Nc3ccc(OC(F)(F)F)cc3)ncn2)c1`, more than 10 µM; in that of `Cc1c(-c2cc(Nc3ccc(OC(F)(F)F)cc3)ncn2)cnn1-c1ccccc1`, more than 10 µM.
Same read-out and setting: in the case of `Fc1ccc(Nc2cc(-c3ccncc3)ncn2)cc1` it was more than 10 µM; in that of `FC(F)(F)Oc1ccc(Nc2cc(-c3ccnc4[nH]ccc34)ncn2)cc1`, 6.85 µM.
`NC(=O)CCn1ccc2c(Nc3ccc(OC(F)(F)F)cc3)ncnc21` came in with an EC50 in test [1] of more than 10 µM.
For the molecule `FC(F)(F)Oc1ccc(Nc2cncc(NCCN3CCOCC3)n2)cc1`, the EC50 in test [1] is more than 10 µM.
In test [1], `Cc1nc(NCCN2CCOCC2)cc(Nc2ccc(OC(F)(F)F)cc2)n1` displayed an EC50 of 1.11 µM.
On the same count and under the same terms, in the case of `CN(c1ccc(OC(F)(F)F)cc1)c1cc(-c2ccncc2)ncn1` it was more than 10 µM.
On the same count and under the same terms, in the case of `Cc1nc(-c2cc(Nc3ccc(OC(F)(F)F)cc3)ncn2)cs1` it was more than 10 µM; in that of `NC(=O)Cn1ncc2c(Nc3ccc(OC(F)(F)F)cc3)ncnc21`, 3.3 µM.
In the case of `FC(F)(F)Oc1ccc(Nc2nccc(NCCN3CCOCC3)n2)cc1`, in test [1], the EC50 was more than 10 µM.
Molecule `O=C(NCCO)c1cc2c(Nc3ccc(OC(F)(F)F)cc3)ncnc2s1` gave an EC50 in test [1] of more than 10 µM.
Molecule `COC(=O)c1cc2c(Nc3ccc(OC(F)(F)F)cc3)ncnc2s1` had a concentration for a half-maximal effect (EC50) in test [1] of more than 10 µM.
Turning to `FC(F)(F)Oc1ccc(Nc2ncnc3nn(Cc4ccccc4)cc23)cc1`, the EC50 in test [1] is more than 10 µM.
With `CN1CCN(C(=O)c2cc3c(Nc4ccc(OC(F)(F)F)cc4)ncnc3s2)CC1`, the EC50 in test [1] was 2.69 µM; in test [2], 1.33 µM.
Turning to `NC(=O)c1cccc(-c2cc(Nc3ccc(OC(F)(F)F)cc3)ncn2)c1`, the EC50 in test [1] was more than 10 µM; in test [2], 0.6 µM.
For `FC(F)(F)Oc1ccc(Nc2ncnc3c2cnn3Cc2ccncc2)cc1`, the EC50 in test [1] is more than 10 µM.
In test [1], `FC(F)(F)Oc1ccc(Oc2cc(NCCN3CCOCC3)ncn2)cc1` returned an EC50 of more than 10 µM.
As to `CCn1cc2c(Nc3ccc(OC(F)(F)F)cc3)ncnc2n1`, the EC50 in test [1] is more than 10 µM.
Consider `CS(=O)(=O)Nc1ccc(-c2cc(Nc3ccc(OC(F)(F)F)cc3)ncn2)cc1`, for which the EC50 in test [1] was found to be 2.21 µM; in test [2] it was 0.36 µM.
As to `FC(F)(F)Oc1ccc(Nc2ncnc3c2cnn3Cc2cccnc2)cc1`, the EC50 in test [1] was more than 10 µM.
The molecule `FC(F)(F)Oc1ccc(-c2cc(NCCN3CCOCC3)ncn2)cc1` yielded an EC50 in test [1] of more than 10 µM.
On the same count and under the same terms, in the case of `O=C(c1cc2c(Nc3ccc(OC(F)(F)F)cc3)ncnc2s1)N1CCC(O)CC1` it was more than 10 µM; in that of `CS(=O)(=O)c1cccc(-c2cc(Nc3ccc(OC(F)(F)F)cc3)ncn2)c1`, more than 10 µM; in that of `O=C(c1cc2c(Nc3ccc(OC(F)(F)F)cc3)ncnc2s1)N1CCN(N2CCCC2)CC1`, 5.77 µM.
`Cc1c(NCCN2CCOCC2)ncnc1Nc1ccc(OC(F)(F)F)cc1` showed an EC50 in test [1] of more than 10 µM.
For the molecule `NC(=O)c1ccc(-c2cc(Nc3ccc(OC(F)(F)F)cc3)ncn2)cc1`, in test [1], the EC50 was more than 10 µM.
Molecule `COCCCNC(=O)CCn1ccc2c(Nc3ccc(OC(F)(F)F)cc3)ncnc21` returned a concentration for a half-maximal effect (EC50) in test [1] of more than 10 µM.
On the same count and under the same terms, in the case of `Cn1ccc2c(Nc3ccc(OC(F)(F)F)cc3)ncnc21` it was more than 10 µM; in that of `FC(F)(F)Oc1ccc(Nc2cc(-c3cccc4[nH]ccc34)ncn2)cc1`, 3.79 µM.
Same read-out and setting: the same measure for `OCc1cc2c(Nc3ccc(OC(F)(F)F)cc3)ncnc2s1`: more than 10 µM.
As to `O=C(NCCO)c1cccc(-c2cc(Nc3ccc(OC(F)(F)F)cc3)ncn2)c1`, the EC50 in test [1] is more than 10 µM; in test [2], 0.58 µM.
In test [1], `CCCn1cc2c(Nc3ccc(OC(F)(F)F)cc3)ncnc2n1` had an EC50 of more than 10 µM.
`CN(c1ccc(OC(F)(F)F)cc1)c1cc(NCCN2CCOCC2)ncn1`: in test [1], the EC50 is more than 10 µM.
Consider `O=C(c1cccc(-c2cc(Nc3ccc(OC(F)(F)F)cc3)ncn2)c1)N1CCOCC1`, for which, in test [1], the half-maximal effective concentration (EC50) is more than 10 µM.
Molecule `O=C(NCCN1CCOCC1)c1cccc(-c2cc(Nc3ccc(OC(F)(F)F)cc3)ncn2)c1` displayed a half-maximal effective concentration (EC50) in test [1] of more than 10 µM.
